Data published in ChEMBL document CHEMBL1125577, “Determination of dissociation constants of high affinity (pM) human renin inhibitors: application to analogues of ditekiren (U-71,038)” (J Med Chem, 1991).
Numbered stars: 1 amine (or outer) side, 2 acyl side, 3 side chain; on linkers, the order of the positions; unused ones are H or OH. Square brackets hold non-standard residues; d marks the D form. Peptide text beside a SMILES is read from it. * marks the point of attachment. ξ: configuration not given here. X1 = CC(C)C[C@H](N[*:1])[C@@H](O)C[C@H](C(=O)[*:2])C(C)C; X2 = OC[C@H]1O[C@@H](O)[C@H](N*)[C@H](O)[C@@H]1O; NH(2-picolyl-N-oxide) = [O-][n+]1ccccc1CN*; NMeH = CN[C@@H](Cc1c[nH]cn1)C(=O)O; NHCH2(2-pyridyl) = c1ccc(CN*)nc1; Ile(3ξ) = CCC(C)[C@H](N)C(=O)O; NHC(CH2OH)3 = OCC(CO)(CO)N*; Boc = CC(C)(C)OC(=O)*; CO = O=C([*:1])[*:2]

Columns and labels:
Renin [1] = molecular target: T1, Renin (Homo sapiens, UniProt P00797); experiment: In vitro inhibition constants using recombinant human renin assay
T1 sequence (P00797 whole entry): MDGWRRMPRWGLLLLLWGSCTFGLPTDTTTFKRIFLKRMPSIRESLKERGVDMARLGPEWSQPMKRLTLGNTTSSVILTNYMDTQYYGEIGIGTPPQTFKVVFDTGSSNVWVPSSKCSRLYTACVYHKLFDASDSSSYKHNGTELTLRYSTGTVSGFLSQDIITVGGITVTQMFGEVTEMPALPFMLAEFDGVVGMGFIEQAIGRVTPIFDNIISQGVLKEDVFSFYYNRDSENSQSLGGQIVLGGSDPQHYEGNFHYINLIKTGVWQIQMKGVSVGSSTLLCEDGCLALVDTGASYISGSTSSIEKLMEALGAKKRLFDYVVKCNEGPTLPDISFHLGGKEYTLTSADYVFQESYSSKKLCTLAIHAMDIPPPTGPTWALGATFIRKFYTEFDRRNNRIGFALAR

Renin [2] = molecular target: T1, Renin; experiment: In vitro inhibition of human renin by radio-immuno assay of angiotensin I (ANG I)
[3] = The dissociation constant determined by fluorescence displacement assay
Procedure, shortened: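 Unlabeled inhibitor (6.6 and 13 nM) then added for 2.5 h more, with fluorescence read before and after each addition. Kd fitted from predicted binding curves or numerical solution, as the mean of three duplicate determinations.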

Ki (Renin [1]) | IC50 (Renin [2]) | Kd [3] | SMILES
0.04 nM | 0.26 nM | 0.04 nM | CC[C@H](C)[C@H](NC(=O)[C@@H](C[C@H](O)[C@H](CC(C)C)NC(=O)[C@H](Cc1c[nH]cn1)N(C)C(=O)[C@H](Cc1ccccc1)NC(=O)[C@@H]1CCCN1C(=O)OC(C)(C)C)C(C)C)C(=O)NCc1ccccn1 [DITEKIREN]
– | – | 0.033 nM | CCC(C)[C@H](NC(=O)[C@@H](C[C@H](O)[C@H](CC(C)C)NC(=O)[C@H](Cc1c[nH]cn1)N(C)C(=O)[C@H](Cc1ccccc1)NC(=O)[C@@H]1CCCN1C(=O)NC(CO)(CO)CO)C(C)C)C(=O)NCc1cccc[n+]1[O-] (some centres not stated) ({NHC(CH2OH)3-CO}-PF[NMeH][X1][Ile(3ξ)]-{NH(2-picolyl-N-oxide)})
– | 1.1 nM | 0.434 nM | CC[C@H](C)[C@H](NC(=O)[C@@H](C[C@H](O)[C@H](CC(C)C)NC(=O)[C@H](Cc1c[nH]cn1)N(C)C(=O)[C@H](Cc1ccccc1)NC(=O)[C@@H]1CCCN1C(=O)N[C@@H]1[C@H](O)[C@H](O)[C@@H](CO)O[C@H]1O)C(C)C)C(=O)NCc1cccc[n+]1[O-] ({X2-CO}-PF[NMeH][X1]I-{NH(2-picolyl-N-oxide)})
0.043 nM | 0.24 nM | 0.066 nM | CC[C@H](C)[C@H](NC(=O)[C@@H](C[C@H](O)[C@H](CC(C)C)NC(=O)[C@H](Cc1c[nH]cn1)NC(=O)[C@@H](Cc1ccccc1)NS(=O)(=O)c1cccc2c(N(C)C)cccc12)C(C)C)C(=O)NCc1ccccn1
– | 0.33 nM | – | CC[C@H](C)[C@H](NC(=O)[C@@H](C[C@H](O)[C@H](CC(C)C)NC(=O)[C@H](Cc1cnc[nH]1)N(C)C(=O)[C@H](Cc1ccccc1)NC(=O)[C@@H]1CCCN1C(=O)NC(CO)(CO)CO)C(C)C)C(=O)NCc1ccccn1 ({NHC(CH2OH)3-CO}-PF[NMeH][X1]I-{NHCH2(2-pyridyl)})
– | – | 0.131 nM | CC[C@H](C)[C@H](NC(=O)[C@@H](C[C@H](O)[C@H](CC(C)C)NC(=O)[C@H](Cc1c[nH]cn1)N(C)C(=O)[C@H](Cc1ccccc1)NC(=O)[C@@H]1CCCN1C(=O)OC(C)(C)C)C(C)C)C(=O)NCc1cccc[n+]1[O-] (Boc-PF[NMeH][X1]I-{NH(2-picolyl-N-oxide)})
– | – | 0.111 nM | CC[C@H](C)[C@H](NC(=O)[C@@H](C[C@H](O)[C@H](CC(C)C)NC(=O)[C@H](Cc1c[nH]cn1)N(C)C(=O)[C@H](Cc1ccccc1)NC(=O)[C@@H]1CCCN1C(=O)NC(CO)(CO)CO)C(C)C)C(=O)NCc1ccccn1 ({NHC(CH2OH)3-CO}-PF[NMeH][X1]I-{NHCH2(2-pyridyl)})
0.051 nM | 0.58 nM | – | CCC(C)[C@H](NC(=O)[C@@H](C[C@H](O)[C@H](CC(C)C)NC(=O)[C@H](Cc1cnc[nH]1)N(C)C(=O)[C@H](Cc1ccccc1)NC(=O)[C@@H]1CCCN1C(=O)NC(CO)(CO)CO)C(C)C)C(=O)NCc1cccc[n+]1[O-] (some centres not stated) ({NHC(CH2OH)3-CO}-PF[NMeH][X1][Ile(3ξ)]-{NH(2-picolyl-N-oxide)})
– | 0.33 nM | – | CC[C@H](C)[C@H](NC(=O)[C@@H](C[C@H](O)[C@H](CC(C)C)NC(=O)[C@H](Cc1cnc[nH]1)N(C)C(=O)[C@H](Cc1ccccc1)NC(=O)[C@@H]1CCCN1C(=O)OC(C)(C)C)C(C)C)C(=O)NCc1cccc[n+]1[O-] (Boc-PF[NMeH][X1]I-{NH(2-picolyl-N-oxide)})
– | 0.26 nM | 0.044 nM | CC[C@H](C)[C@H](NC(=O)[C@@H](C[C@H](O)[C@H](CC(C)C)NC(=O)[C@H](Cc1c[nH]cn1)N(C)C(=O)[C@H](Cc1ccccc1)NC(=O)[C@@H]1CCCN1C(=O)OC(C)(C)C)C(C)C)C(=O)NC(CO)(CO)CO (Boc-PF[NMeH][X1]I-{NHC(CH2OH)3})
